# Assay results: ChEMBL document CHEMBL4364284, “Design, Synthesis, and Efficacy Testing of Nitroethylene- and 7-Nitrobenzoxadiazol-Based Flavodoxin Inhibitors against Helicobacter pylori Drug-Resistant Clinical Strains and in Helicobacter pylori-Infected Mice” (J Med Chem, 2019)
# Activity calls are given as the source filed them. No cut-off for these calls is given here.
# Test system: not listed separately
# Experiment: Therapeutic index, ratio of MCC50 for human HeLa cells to MIC for inhibition of flavodoxin in Mnz-resistant Helicobacter pylori NCTC 11637 ATCC 43504 assessed as reduction in bacterial growth
# Assay type: toxicity
# Conditions: read-out: TI
# How it was run: (§1)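 TI is MCC50/MIC. For MCC50, HeLa cells (30 000/well, DMEM with 10% FBS) were exposed to compound at 25–1000 μM final. Viability by XTT at 450/650 nm; MCC50 is the concentration giving 50% lysis from viability curves. Run twice in triplicate.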
row,SMILES,selectivity ratio
1,COc1ccc(CS(=O)(=O)c2ccc(N)c3nonc23)cc1,> 10
2,COc1ccc(C[S+]([O-])c2ccc([N+](=O)[O-])c3nonc23)cc1 (stereo not drawn),30

# Biological target: T1, Flavodoxin (Helicobacter pylori (strain ATCC 700392 / 26695) (Campylobacter pylori)) (UniProt O25776)
# T1 sequence (whole entry): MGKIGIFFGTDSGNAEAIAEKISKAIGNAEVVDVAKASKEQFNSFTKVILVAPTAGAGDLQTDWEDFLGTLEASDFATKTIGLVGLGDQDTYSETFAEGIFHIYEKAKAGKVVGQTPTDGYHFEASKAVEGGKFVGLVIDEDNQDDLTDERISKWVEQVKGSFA
# Experiment: Inhibition of flavodoxin in Mnz-resistant Helicobacter pylori NCTC 11637 ATCC 43504 assessed as reduction in bacterial growth measured after 48 hrs by resazurin staining-based microdilution method
# Conditions: Helicobacter pylori NCTC 11637 = CCUG 17874 = ATCC 43504
# How it was run: (§2)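 Broth microdilution in brain heart infusion with 4% FBS. Inoculum diluted to OD600 0.01. Two-fold dilutions from a DMSO stock cover 64–0.031 μg/mL, with DMSO ≤1% v/v. Incubated 48 h at 37 °C under microaerophilic conditions. MIC is the lowest concentration giving complete growth inhibition, read by resazurin colour change and confirmed by spotting on blood agar. Run twice in triplicate.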
row,SMILES,MIC [µM]
1,COc1ccc(CSc2ccc(N)c3nonc23)cc1,27.8
2,ONCCc1ccccc1,> 233
3,COc1ccc(CSc2ccc([N+](=O)[O-])c3nonc23)cc1,1.6
4,COc1ccc(C2(C)SCc3cc(C)c(C)cc3CS2)cc1,3
5,O=[N+]([O-])C1=Cc2cc(Cl)cc(Cl)c2OC1c1ccc(F)cc1 (stereo not drawn),0.37
6,COc1ccc(CS(=O)(=O)c2ccc(N)c3nonc23)cc1,100
7,COc1ccc(C[S+]([O-])c2ccc([N+](=O)[O-])c3nonc23)cc1 (stereo not drawn),6

# Biological target: T1, Flavodoxin (Helicobacter pylori (strain ATCC 700392 / 26695) (Campylobacter pylori))
# Experiment: Inhibition of flavodoxin in clarithromycin/metronidazole-resistant Helicobacter pylori isolate 6 assessed as reduction in bacterial growth measured after 48 hrs by resazurin staining-based microdilution method
# Conditions: not given
row,SMILES,inhibition
1,COc1ccc(CSc2ccc(N)c3nonc23)cc1,Active

# Biological target: T1, Flavodoxin (Helicobacter pylori (strain ATCC 700392 / 26695) (Campylobacter pylori))
# Experiment: Inhibition of flavodoxin in metronidazole-resistant Helicobacter pylori isolate 2 assessed as reduction in bacterial growth measured after 48 hrs by resazurin staining-based microdilution method
# Conditions: not given
# How it was run: (§3)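 Clinical isolates from gastric biopsies of patients who failed ≥2 therapies; resistance classified by EUCAST breakpoints. […] Read by resazurin colour change as the lowest concentration giving complete growth inhibition.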
row,SMILES,inhibition
1,COc1ccc(CSc2ccc(N)c3nonc23)cc1,Active

# Test system: not listed separately
# Experiment: Therapeutic index, ratio of MCC50 for human HeLa cells to MIC for inhibition of flavodoxin in metronidazole-resistant Helicobacter pylori isolate 3 assessed as reduction in bacterial growth
# Assay type: toxicity
# Conditions: read-out: TI
# How it was run: as §1
row,SMILES,selectivity ratio
1,COc1ccc(CS(=O)(=O)c2ccc(N)c3nonc23)cc1,20

# Test system: Staphylococcus aureus
# Experiment: Effect on growth of Staphylococcus aureus ATCC 1228 after 48 hrs by resazurin-dye based microdilution assay
# Assay type: organism-based
# Conditions: not given
row,SMILES,Activity
1,ONCCc1ccccc1,Non-Toxic
2,COc1ccc(CS(=O)(=O)c2ccc(N)c3nonc23)cc1,Non-Toxic
3,COc1ccc(C[S+]([O-])c2ccc([N+](=O)[O-])c3nonc23)cc1 (stereo not drawn),Non-Toxic

# Biological target: T1, Flavodoxin (Helicobacter pylori (strain ATCC 700392 / 26695) (Campylobacter pylori))
# Experiment: Inhibition of flavodoxin in Helicobacter pylori SS1 assessed as reduction in bacterial growth measured after 48 hrs by resazurin staining-based microdilution method
# Conditions: not given
# How it was run: as §2
row,SMILES,MIC [µM]
1,COc1ccc(CSc2ccc(N)c3nonc23)cc1,13.9
2,ONCCc1ccccc1,> 233
3,COc1ccc(CSc2ccc([N+](=O)[O-])c3nonc23)cc1,0.78
4,COc1ccc(C2(C)SCc3cc(C)c(C)cc3CS2)cc1,6.1
5,O=[N+]([O-])C1=Cc2cc(Cl)cc(Cl)c2OC1c1ccc(F)cc1 (stereo not drawn),0.37
6,COc1ccc(CS(=O)(=O)c2ccc(N)c3nonc23)cc1,100
7,COc1ccc(C[S+]([O-])c2ccc([N+](=O)[O-])c3nonc23)cc1 (stereo not drawn),12

# Test system: not listed separately
# Experiment: Therapeutic index, ratio of MCC50 for human HeLa cells to MIC for inhibition of flavodoxin in rifampicin-resistant Helicobacter pylori isolate 5 assessed as reduction in bacterial growth
# Assay type: toxicity
# Conditions: read-out: TI
# How it was run: as §1
row,SMILES,selectivity ratio
1,COc1ccc(CS(=O)(=O)c2ccc(N)c3nonc23)cc1,10

# Biological target: T1, Flavodoxin (Helicobacter pylori (strain ATCC 700392 / 26695) (Campylobacter pylori))
# Experiment: Inhibition of flavodoxin in clarithromycin/metronidazole-resistant Helicobacter pylori isolate 4 assessed as reduction in bacterial growth measured after 48 hrs by resazurin staining-based microdilution method
# Conditions: not given
# How it was run: as §3
row,SMILES,inhibition
1,COc1ccc(CSc2ccc(N)c3nonc23)cc1,Active

# Biological target: T1, Flavodoxin (Helicobacter pylori (strain ATCC 700392 / 26695) (Campylobacter pylori))
# Experiment: Binding affinity to Helicobacter pylori flavodoxin by isothermal titration calorimetric method
# Conditions: not given
row,SMILES,Activity
1,COc1ccc(CSc2ccc(N)c3nonc23)cc1,Active
2,ONCCc1ccccc1,Active
3,COc1ccc(CSc2ccc([N+](=O)[O-])c3nonc23)cc1,Active
4,COc1ccc(C2(C)SCc3cc(C)c(C)cc3CS2)cc1,Active
5,O=[N+]([O-])C1=Cc2cc(Cl)cc(Cl)c2OC1c1ccc(F)cc1 (stereo not drawn),Active
6,COc1ccc(CS(=O)(=O)c2ccc(N)c3nonc23)cc1,Active
7,COc1ccc(C[S+]([O-])c2ccc([N+](=O)[O-])c3nonc23)cc1 (stereo not drawn),Active

# Test system: Escherichia coli
# Experiment: Effect on growth of Escherichia coli DH5[alpha] after 48 hrs by resazurin-dye based microdilution assay
# Assay type: organism-based
# Conditions: not given
row,SMILES,Activity
1,ONCCc1ccccc1,Non-Toxic
2,COc1ccc(CS(=O)(=O)c2ccc(N)c3nonc23)cc1,Non-Toxic
3,COc1ccc(C[S+]([O-])c2ccc([N+](=O)[O-])c3nonc23)cc1 (stereo not drawn),Non-Toxic

# Test system: not listed separately
# Experiment: Stability of the compound in DMSO-d6 at pH 1 incubated for 19 hrs under shaking condition by 1H-NMR analysis
# Assay type: physicochemical
# Conditions: pH 1, 19 h
row,SMILES,Stability
1,COc1ccc(CSc2ccc(N)c3nonc23)cc1,Stable
2,COc1ccc(CSc2ccc([N+](=O)[O-])c3nonc23)cc1,Stable
3,COc1ccc(C2(C)SCc3cc(C)c(C)cc3CS2)cc1,Stable

# Test system: not listed separately
# Experiment: Therapeutic index, ratio of MCC50 for human HeLa cells to MIC for inhibition of flavodoxin in clarithromycin/metronidazole-resistant Helicobacter pylori isolate 4 assessed as reduction in bacterial growth
# Assay type: toxicity
# Conditions: read-out: TI
# How it was run: as §1
row,SMILES,selectivity ratio
1,COc1ccc(CS(=O)(=O)c2ccc(N)c3nonc23)cc1,20

# Biological target: T1, Flavodoxin (Helicobacter pylori (strain ATCC 700392 / 26695) (Campylobacter pylori))
# Experiment: Inhibition of flavodoxin in Helicobacter pylori ATCC 700392 26695 assessed as reduction in bacterial growth measured after 48 hrs by resazurin staining-based microdilution method
# Conditions: Helicobacter pylori 26695
# How it was run: as §2
row,SMILES,MIC [µM]
1,COc1ccc(CSc2ccc(N)c3nonc23)cc1,27.8
2,ONCCc1ccccc1,> 233
3,COc1ccc(CSc2ccc([N+](=O)[O-])c3nonc23)cc1,6.3
4,COc1ccc(C2(C)SCc3cc(C)c(C)cc3CS2)cc1,3
5,O=[N+]([O-])C1=Cc2cc(Cl)cc(Cl)c2OC1c1ccc(F)cc1 (stereo not drawn),0.37
6,COc1ccc(CS(=O)(=O)c2ccc(N)c3nonc23)cc1,100
7,COc1ccc(C[S+]([O-])c2ccc([N+](=O)[O-])c3nonc23)cc1 (stereo not drawn),6

# Test system: not listed separately
# Experiment: Therapeutic index, ratio of MCC50 for human HeLa cells to MIC for inhibition of flavodoxin in Helicobacter pylori ATCC 700392 26695 assessed as reduction in bacterial growth
# Assay type: toxicity
# Conditions: HeLa cells versus Helicobacter pylori ATCC 700392 26695, read-out: TI
# How it was run: as §1
row,SMILES,selectivity ratio
1,COc1ccc(CS(=O)(=O)c2ccc(N)c3nonc23)cc1,> 10
2,COc1ccc(C[S+]([O-])c2ccc([N+](=O)[O-])c3nonc23)cc1 (stereo not drawn),30

# Test system: not listed separately
# Experiment: Therapeutic index, ratio of MCC50 for human HeLa cells to MIC for inhibition of flavodoxin in clarithromycin/metronidazole-resistant Helicobacter pylori isolate 6 assessed as reduction in bacterial growth
# Assay type: toxicity
# Conditions: read-out: TI
# How it was run: as §1
row,SMILES,selectivity ratio
1,COc1ccc(CS(=O)(=O)c2ccc(N)c3nonc23)cc1,10

# Test system: not listed separately
# Experiment: Cytotoxicity against human HeLa cells assessed as reduction in cell viability by XTT assay
# Assay type: cell-based
# Conditions: read-out: MCC50
# How it was run: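 HeLa cells grown in DMEM with 10% FBS, penicillin and streptomycin at 37 °C, 5% CO2; 30 000 cells/well. XTT viability read at 450 and 650 nm. MCC50 (50% lysis) came from viability-versus-concentration curves. Two experiments, each in triplicate.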
row,SMILES,CC50 [µM]
1,ONCCc1ccccc1,> 1000
2,COc1ccc(CS(=O)(=O)c2ccc(N)c3nonc23)cc1,> 1000
3,COc1ccc(C[S+]([O-])c2ccc([N+](=O)[O-])c3nonc23)cc1 (stereo not drawn),179

# Biological target: T1, Flavodoxin (Helicobacter pylori (strain ATCC 700392 / 26695) (Campylobacter pylori))
# Experiment: Inhibition of flavodoxin in metronidazole-resistant Helicobacter pylori isolate 1 assessed as reduction in bacterial growth measured after 48 hrs by resazurin staining-based microdilution method
# Conditions: not given
# How it was run: as §3
row,SMILES,inhibition
1,COc1ccc(CSc2ccc(N)c3nonc23)cc1,Active

# Biological target: T1, Flavodoxin (Helicobacter pylori (strain ATCC 700392 / 26695) (Campylobacter pylori))
# Experiment: Binding affinity to Helicobacter pylori flavodoxin by thermal upshift assay
# Conditions: not given
row,SMILES,Activity
1,COc1ccc(CSc2ccc(N)c3nonc23)cc1,Active
2,ONCCc1ccccc1,Active
3,COc1ccc(CSc2ccc([N+](=O)[O-])c3nonc23)cc1,Active
4,COc1ccc(C2(C)SCc3cc(C)c(C)cc3CS2)cc1,Active
5,O=[N+]([O-])C1=Cc2cc(Cl)cc(Cl)c2OC1c1ccc(F)cc1 (stereo not drawn),Active
6,COc1ccc(CS(=O)(=O)c2ccc(N)c3nonc23)cc1,Active
7,COc1ccc(C[S+]([O-])c2ccc([N+](=O)[O-])c3nonc23)cc1 (stereo not drawn),Active

# Test system: not listed separately
# Experiment: Therapeutic index, ratio of MCC50 for human HeLa cells to MIC for inhibition of flavodoxin in metronidazole-resistant Helicobacter pylori isolate 2 assessed as reduction in bacterial growth
# Assay type: toxicity
# Conditions: read-out: TI
# How it was run: as §1
row,SMILES,selectivity ratio
1,COc1ccc(CS(=O)(=O)c2ccc(N)c3nonc23)cc1,10

# Test system: not listed separately
# Experiment: Therapeutic index, ratio of MCC50 for human HeLa cells to MIC for inhibition of flavodoxin in Helicobacter pylori SS1 assessed as reduction in bacterial growth
# Assay type: toxicity
# Conditions: HeLa cells versus Helicobacter pylori SS1, read-out: TI
# How it was run: as §1
row,SMILES,selectivity ratio
1,COc1ccc(CS(=O)(=O)c2ccc(N)c3nonc23)cc1,> 10
2,COc1ccc(C[S+]([O-])c2ccc([N+](=O)[O-])c3nonc23)cc1 (stereo not drawn),15

# Test system: not listed separately
# Experiment: Therapeutic index, ratio of MCC50 for human HeLa cells to MIC for inhibition of flavodoxin in metronidazole-resistant Helicobacter pylori isolate 1 assessed as reduction in bacterial growth
# Assay type: toxicity
# Conditions: read-out: TI
# How it was run: as §1
row,SMILES,selectivity ratio
1,COc1ccc(CS(=O)(=O)c2ccc(N)c3nonc23)cc1,10
